# Assays:
# [1] = Cmax in Sprague-Dawley rat at 0.5 mg/kg, iv or […], po by LC-MS/MS method; format: ADME, organism-based; conditions: in vivo
# [2] = Oral bioavailability in Beagle dog at 0.625 mg/kg by LC-MS/MS method; format: ADME, organism-based, Canis lupus familiaris; conditions: in vivo
# Summary of the method: (§1)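 Single-dose PK in male Sprague-Dawley rats, beagle dogs or cynomolgus monkeys, given i.v. and p.o. as a solution in 50% PEG400/50% water or 20% HP-β-CD. Plasma measured by LC–MS/MS; parameters from noncompartmental analysis.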
# [3] = Drug uptake in Sprague-Dawley rat brain administered at 10 mg/kg, po measured after 2.0 hrs; format: ADME, organism-based
# Summary of the method: (§2)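 Male Sprague Dawley rats (300–400 g) given 10 mg/kg p.o. One compound was dosed as a 0.5% HPMC suspension and the other as a 20% HP-β-cyclodextrin solution. Two animals per time point were killed with CO2 at 0.5, 2 and 6 h, and plasma and brain drug levels were taken. Data are mean ± SEM (n=2).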
# [4] = Clearance in Beagle dog at 0.125 mg/kg, iv or 0.625 mg/kg, po by LC-MS/MS method; format: ADME, organism-based, Canis lupus familiaris; conditions: in vivo
# [5] = Drug uptake in Sprague-Dawley rat plasma administered at 10 mg/kg, po measured after 6.0 hrs; format: ADME, organism-based; summary of the method: as §2
# [6] = Half life in cynomolgus monkey at 0.125 mg/kg, iv by LC-MS/MS method; format: ADME, organism-based, Macaca fascicularis; conditions: in vivo; summary of the method: as §1
# [7] = AUC in rat dosed at 250 mg/kg, po for 4 days; format: ADME, organism-based; conditions: in vivo
# [8] = Cmax in rat at 250 mg/kg, po for 4 days; format: ADME, organism-based; design: dose 250 mg/kg, route oral; conditions: in vivo
# [9] = Oral bioavailability in cynomolgus monkey at 0.625 mg/kg by LC-MS/MS method; format: ADME, organism-based, Macaca fascicularis; conditions: in vivo; summary of the method: as §1
# [10] = Apparent permeability across apical to basolateral side in human Caco2 cells; format: ADME, cell-based; conditions: Caco-2
# Summary of the method: (§3)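 Caco-2 bidirectional permeability, reported as Papp B-A/A-B (×10⁻⁶ cm/s).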
# [11] = Drug uptake in Sprague-Dawley rat brain administered at 10 mg/kg, po measured after 0.5 hrs; format: ADME, organism-based; summary of the method: as §2
# [12] = Cmax in cynomolgus monkey at 0.125 mg/kg, iv or 0.625 mg/kg, po by LC-MS/MS method; format: ADME, organism-based, Macaca fascicularis; conditions: in vivo
# [13] = Apparent permeability across basolateral to apical side in human Caco2 cells; format: ADME, cell-based; conditions: Caco-2; summary of the method: as §3
# [14] = AUC (24 hrs) in Beagle dog at 0.125 mg/kg, iv or 0.625 mg/kg, po by LC-MS/MS method; format: ADME, organism-based, Canis lupus familiaris; conditions: in vivo
# [15] = Cmax in Beagle dog at 0.125 mg/kg, iv or 0.625 mg/kg, po by LC-MS/MS method; format: ADME, organism-based, Canis lupus familiaris; conditions: in vivo
# [16] = Clearance in Sprague-Dawley rat at 0.5 mg/kg, iv or […], po by LC-MS/MS method; format: ADME, organism-based; conditions: in vivo
# [17] = Cmax in dog at 300 mg/kg, po for 5 days; format: ADME, organism-based, Canis lupus familiaris; design: dose 300 mg/kg, route oral; conditions: in vivo
# [18] = Drug uptake in Sprague-Dawley rat brain administered at 10 mg/kg, po measured after 6.0 hrs; format: ADME, organism-based; summary of the method: as §2
# [19] = Half life in Sprague-Dawley rat at 0.5 mg/kg, iv by LC-MS/MS method; format: ADME, organism-based; conditions: in vivo; summary of the method: as §1
# [20] = AUC in dog at 300 mg/kg, po for 5 days; format: ADME, organism-based, Canis lupus familiaris; conditions: in vivo
# [21] = Clearance in cynomolgus monkey at 0.125 mg/kg, iv or 0.625 mg/kg, po by LC-MS/MS method; format: ADME, organism-based, Macaca fascicularis; conditions: in vivo
# [22] = Volume of distribution at steady state in cynomolgus monkey at 0.125 mg/kg, iv or 0.625 mg/kg, po by LC-MS/MS method; format: ADME, organism-based, Macaca fascicularis; conditions: in vivo, read-out: Vdss
# [23] = Partition coefficient, log D of the compound at pH 7.4; format: physicochemical; conditions: octanol/water
# [24] = AUC (24 hrs) in Sprague-Dawley rat at 0.5 mg/kg, iv or […], po by LC-MS/MS method; format: ADME, organism-based; conditions: in vivo
# [25] = Drug uptake in Sprague-Dawley rat plasma administered at 10 mg/kg, po measured after 0.5 hrs; format: ADME, organism-based; summary of the method: as §2
# [26] = Half life in Beagle dog at 0.125 mg/kg, iv by LC-MS/MS method; format: ADME, organism-based, Canis lupus familiaris; conditions: in vivo
# [27] = Oral bioavailability in Sprague-Dawley rat at […] by LC-MS/MS method; format: ADME, organism-based; conditions: in vivo
# [28] = Drug uptake in Sprague-Dawley rat plasma administered at 10 mg/kg, po measured after 2.0 hrs; format: ADME, organism-based; summary of the method: as §2
# [29] = Volume of distribution at steady state in Sprague-Dawley rat at 0.5 mg/kg, iv or […], po by LC-MS/MS method; format: ADME, organism-based; conditions: in vivo, read-out: Vdss
# [30] = AUC (24 hrs) in cynomolgus monkey at 0.125 mg/kg, iv or 0.625 mg/kg, po by LC-MS/MS method; format: ADME, organism-based, Macaca fascicularis; conditions: in vivo
# [31] = Volume of distribution at steady state in Beagle dog at 0.125 mg/kg, iv or 0.625 mg/kg, po by LC-MS/MS method; format: ADME, organism-based, Canis lupus familiaris; conditions: in vivo, read-out: Vdss
# [32] = Oral bioavailability in cynomolgus monkey at […] by LC-MS/MS method; format: ADME, organism-based, Macaca fascicularis; conditions: in vivo
# [33] = Cmax in dog at 10 mg/kg, po for 5 days; format: ADME, organism-based, Canis lupus familiaris; design: dose 10 mg/kg, route oral; conditions: in vivo
# [34] = Cmax in cynomolgus monkey at 0.5 mg/kg, iv or […], po by LC-MS/MS method; format: ADME, organism-based, Macaca fascicularis; conditions: in vivo
# Canis familiaris = species: Canis familiaris; experiment: Toxicity in dog; design: species or system Canis lupus familiaris; conditions: in vivo
# [35] = AUC in dog at 10 mg/kg, po for 5 days; format: ADME, organism-based, Canis lupus familiaris; conditions: in vivo
# [36] = AUC in rat at 125 mg/kg, po for 5 days; format: ADME, organism-based; conditions: in vivo
# Cavia porcellus = species: Cavia porcellus; experiment: Toxicity in guinea pig; conditions: in vivo
# [37] = Volume of distribution at steady state in Sprague-Dawley rat at 1 mg/kg, iv or 5 mg/kg, po by LC-MS/MS method; format: ADME, organism-based; conditions: in vivo, read-out: Vdss
# [38] = Cmax in Beagle dog at […], iv or 1.25 mg/kg, po by LC-MS/MS method; format: ADME, organism-based, Canis lupus familiaris; conditions: in vivo
# [39] = Clearance in cynomolgus monkey at 0.5 mg/kg, iv or […], po by LC-MS/MS method; format: ADME, organism-based, Macaca fascicularis; conditions: in vivo
# [40] = Clearance in Beagle dog at […], iv or 1.25 mg/kg, po by LC-MS/MS method; format: ADME, organism-based, Canis lupus familiaris; conditions: in vivo
# [41] = Oral bioavailability in Beagle dog at 1.25 mg/kg by LC-MS/MS method; format: ADME, organism-based, Canis lupus familiaris; conditions: in vivo; summary of the method: as §1
# [42] = Oral bioavailability in Sprague-Dawley rat at 5 mg/kg by LC-MS/MS method; format: ADME, organism-based; conditions: in vivo; summary of the method: as §1
# [43] = Volume of distribution at steady state in Beagle dog at […], iv or 1.25 mg/kg, po by LC-MS/MS method; format: ADME, organism-based, Canis lupus familiaris; conditions: in vivo, read-out: Vdss
# [44] = Half life in Beagle dog at […], iv by LC-MS/MS method; format: ADME, organism-based, Canis lupus familiaris; conditions: in vivo
# [45] = AUC (24 hrs) in Beagle dog at […], iv or 1.25 mg/kg, po by LC-MS/MS method; format: ADME, organism-based, Canis lupus familiaris; conditions: in vivo
# [46] = Clearance in Sprague-Dawley rat at 1 mg/kg, iv or 5 mg/kg, po by LC-MS/MS method; format: ADME, organism-based; conditions: in vivo
# [47] = Plasma concentration in guinea pig; format: ADME, Cavia porcellus
# [48] = AUC (24 hrs) in cynomolgus monkey at 0.5 mg/kg, iv or […], po by LC-MS/MS method; format: ADME, organism-based, Macaca fascicularis; conditions: in vivo
# [49] = Volume of distribution at steady state in cynomolgus monkey at 0.5 mg/kg, iv or […], po by LC-MS/MS method; format: ADME, organism-based, Macaca fascicularis; conditions: in vivo, read-out: Vdss
# [50] = AUC (24 hrs) in Sprague-Dawley rat at 1 mg/kg, iv or 5 mg/kg, po by LC-MS/MS method; format: ADME, organism-based; conditions: in vivo
# [51] = Half life in Sprague-Dawley rat at 1 mg/kg, iv by LC-MS/MS method; format: ADME, organism-based; conditions: in vivo; summary of the method: as §1
# Plasma = experiment: Plasma concentration in dog; format: ADME, Canis lupus familiaris
# [52] = Half life in cynomolgus monkey at 0.5 mg/kg, iv by LC-MS/MS method; format: ADME, organism-based, Macaca fascicularis; conditions: in vivo; summary of the method: as §1
# [53] = Cmax in Sprague-Dawley rat at 1 mg/kg, iv or 5 mg/kg, po by LC-MS/MS method; format: ADME, organism-based; conditions: in vivo
# [54] = Cmax in rat at 125 mg/kg, po for 5 days; format: ADME, organism-based; design: dose 125 mg/kg, route oral; conditions: in vivo
smiles,measurement,setting,value
C[C@H]1Cc2c(nnn2-c2ncc(F)cn2)CN1C(=O)c1cccc(C(F)(F)F)c1F,Cmax,[1],541 ng/mL
same,bioavailability,[2],123%
same,concentration at 2 h,[3],2390 ng/mL
same,clearance,[4],3.8 mL/min/kg
same,concentration at 6 h,[5],1050 ng/mL
same,half-life,[6],0.9 h
same,AUC at 96 h,[7],108000 ng·h/mL
same,Cmax,[8],9260 ng/mL
same,bioavailability,[9],30%
same,Papp A→B,[10],49 ×10⁻⁶ cm/s
same,concentration at 0.5 h,[11],1060 ng/mL
same,Cmax,[12],36 ng/mL
same,Papp B→A,[13],73 ×10⁻⁶ cm/s
same,AUC at 24 h,[14],3040 ng·h/mL
same,Cmax,[15],305 ng/mL
same,clearance,[16],12 mL/min/kg
same,Cmax,[17],5330 ng/mL
same,concentration at 6 h,[18],1620 ng/mL
same,half-life,[19],2.5 h
same,AUC at 120 h,[20],78400 ng·h/mL
same,clearance,[21],26 mL/min/kg
same,Vd,[22],1.7 L/kg
same,logD,[23],2.23
same,AUC at 24 h,[24],3190 ng·h/mL
same,concentration at 0.5 h,[25],855 ng/mL
same,half-life,[26],8.8 h
same,bioavailability,[27],90%
same,concentration at 2 h,[28],1880 ng/mL
same,Vd,[29],2.5 L/kg
same,AUC at 24 h,[30],122 ng·h/mL
same,Vd,[31],2.6 L/kg
C[C@H]1Cc2c(nnn2-c2ncc(F)cn2)CN1C(=O)c1ccnc(C(F)(F)F)c1F [ZANVIPIXANT],bioavailability,[32],97%
same,Cmax,[33],10700 ng/mL
same,Cmax,[34],1860 ng/mL
same,NOAEL,Canis familiaris,1280 ng/mL
same,concentration at 2 h,[3],2910 ng/mL
same,AUC at 120 h,[35],167000 ng·h/mL
same,AUC at 120 h,[36],291000 ng·h/mL
same,concentration at 6 h,[5],2440 ng/mL
same,NOAEL,Cavia porcellus,1850 ng/mL
same,Vd,[37],1.7 L/kg
same,Cmax,[38],1120 ng/mL
same,clearance,[39],2.6 mL/min/kg
same,Papp A→B,[10],35 ×10⁻⁶ cm/s
same,clearance,[40],0.8 mL/min/kg
same,bioavailability,[41],98%
same,concentration at 0.5 h,[11],3040 ng/mL
same,bioavailability,[42],81%
same,Vd,[43],1.4 L/kg
same,half-life,[44],21.2 h
same,Papp B→A,[13],45 ×10⁻⁶ cm/s
same,AUC at 24 h,[45],23300 ng·h/mL
same,clearance,[46],3.7 mL/min/kg
same,Cp,[47],4095 ng/mL
same,AUC at 24 h,[48],16300 ng·h/mL
same,concentration at 6 h,[18],1990 ng/mL
same,Vd,[49],1.3 L/kg
same,logD,[23],1.65
same,AUC at 24 h,[50],17500 ng·h/mL
same,half-life,[51],5.6 h
same,concentration at 0.5 h,[25],3190 ng/mL
same,Cp,Plasma,2820 ng/mL
same,half-life,[52],6 h
same,concentration at 2 h,[28],3430 ng/mL
same,Cmax,[53],1750 ng/mL
same,Cmax,[54],26000 ng/mL

# From ChEMBL document CHEMBL4028916, “A Dipolar Cycloaddition Reaction To Access 6-Methyl-4,5,6,7-tetrahydro-1H-[1,2,3]triazolo[4,5-c]pyridines Enables the Discovery Synthesis and Preclinical Profiling of a P2X7 Antagonist Clinical Candidate” (J Med Chem, 2018)
